For data set [1], the target named is T1, Neuronal acetylcholine receptors; alpha-3/beta-4, alpha-5, beta-2 (Homo sapiens) (UniProt P17787+P30926+P32297+P30532). Put plainly: Agonist activity at alpha3beta4alpha5beta2 in human SH-SY5Y cells at 10 uM by 86Rb+ flux assay. The class given is functional, cell-based. A digest of the protocol:
(§1)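 Human neuroblastoma SH-SY5Y cells endogenously express α3β4* nAChRs (α3, β4, probably α5, sometimes β2); their α7 receptors give no signal under these conditions. Cells were kept at low passage (1−26 from frozen stocks). Function was read as 86Rb+ efflux, with agonist and antagonist modes tested up to 10 μM.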

Data set [2] has as its target T2, 5-hydroxytryptamine receptor 1A (Homo sapiens) (UniProt P08908).
T2 sequence (whole entry): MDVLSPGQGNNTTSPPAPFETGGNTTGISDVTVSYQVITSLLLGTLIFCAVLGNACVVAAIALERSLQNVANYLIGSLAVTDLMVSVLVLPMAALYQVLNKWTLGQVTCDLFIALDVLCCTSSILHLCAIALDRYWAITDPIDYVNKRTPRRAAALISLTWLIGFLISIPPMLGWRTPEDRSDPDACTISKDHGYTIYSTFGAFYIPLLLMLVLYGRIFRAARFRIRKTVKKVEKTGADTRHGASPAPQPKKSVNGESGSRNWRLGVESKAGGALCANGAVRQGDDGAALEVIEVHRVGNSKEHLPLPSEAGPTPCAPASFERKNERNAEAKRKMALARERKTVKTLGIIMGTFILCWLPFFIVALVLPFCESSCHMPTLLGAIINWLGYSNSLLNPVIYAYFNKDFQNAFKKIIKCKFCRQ
Put plainly: Displacement of [3H]8-OH-DPAT from 5-HT1A at 10 uM.

Data set [3] deals with 5-hydroxytryptamine receptor 6 (Homo sapiens) (UniProt P50406). As to the kind of experiment: Displacement of [3H]LSD from 5-HT6 at 10 uM.
For data set [4], the target named is 5-hydroxytryptamine receptor 1E (Homo sapiens) (UniProt P28566). As to the kind of experiment: Displacement of [3H]5-HT from 5-HT1E at 10 uM. On the technique in general: Loss of bound radioactivity is the signal in a displacement assay; it reports binding, not function.
Data set [5] deals with Histamine H1 receptor (Homo sapiens) (UniProt P35367). Put plainly: Displacement of [3H]Pyrilamine from H1 histamine receptor at 10 uM.
Data set [6] addresses D(3) dopamine receptor (Homo sapiens) (UniProt P35462). Put plainly: Displacement of [3H]N-methylspiperone from D3 at 10 uM.
The target in data set [7] is T1, Neuronal acetylcholine receptors; alpha-3/beta-4, alpha-5, beta-2 (Homo sapiens). Put plainly: Antagonist activity at alpha3beta4alpha5beta2 in human SH-SY5Y cells at 10 uM by 86Rb+ flux assay. The class given is functional, cell-based. The gist of the method:
as §1

Data set [8] is described as follows: Inhibition of CYP3A up to 10 uM. The class given is ADME. A digest of the protocol: (§2)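 Percent inhibition of CYP isoforms (CYP1A, CYP2C9, CYP2C19, CYP2D6, CYP3A; CYP1A2 reported) with test compound at concentrations up to 10 μM.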
The target in data set [9] is D(1B) dopamine receptor (Homo sapiens) (UniProt P21918). As to the kind of experiment: Displacement of [3H][…] from D5 at 10 uM.
Data set [10] has as its target 5-hydroxytryptamine receptor 1B (Homo sapiens) (UniProt P28222). As to the kind of experiment: Displacement of [3H][…] from 5-HT1B at 10 uM.
The target of data set [11] is Beta-1 adrenergic receptor (Homo sapiens) (UniProt P08588). Put plainly: Displacement of [125I]Iodopindolol from beta1 adrenergic receptor at 10 uM.
In data set [12] the target is Neuronal acetylcholine receptor; alpha3/beta4 (Rattus norvegicus, UniProt P04757+P12392). As to the kind of experiment: Displacement of [3H] epibatidine from rat alpha3beta4 nAChR by beta scintillation counting. The class given is protein-complex assay.
In data set [13] the target is Histamine H2 receptor (Homo sapiens) (UniProt P25021). Put plainly: Displacement of [3H]Tiotidine from H2 histamine receptor at 10 uM.
For data set [14], the target named is T3, Alpha-1A adrenergic receptor (Homo sapiens) (UniProt P35348).
T3 sequence (whole entry): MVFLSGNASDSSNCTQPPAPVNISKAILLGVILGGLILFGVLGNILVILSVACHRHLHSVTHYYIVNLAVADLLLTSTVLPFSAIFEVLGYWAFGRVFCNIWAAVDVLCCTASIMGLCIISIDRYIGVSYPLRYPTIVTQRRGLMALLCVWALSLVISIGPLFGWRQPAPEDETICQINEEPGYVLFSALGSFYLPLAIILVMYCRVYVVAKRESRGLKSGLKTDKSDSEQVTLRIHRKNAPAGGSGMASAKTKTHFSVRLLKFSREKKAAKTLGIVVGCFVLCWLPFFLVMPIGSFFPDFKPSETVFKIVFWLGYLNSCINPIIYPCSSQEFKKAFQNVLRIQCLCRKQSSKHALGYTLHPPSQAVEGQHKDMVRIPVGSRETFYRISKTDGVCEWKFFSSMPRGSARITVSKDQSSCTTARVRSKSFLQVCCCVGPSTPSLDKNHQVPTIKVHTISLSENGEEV
Put plainly: Displacement of [3H]Prazosin from alpha1A adrenergic receptor at 10 uM.

The target of data set [15] is Delta-type opioid receptor (Homo sapiens) (UniProt P41143). As to the kind of experiment: Displacement of [3H]DADLE from delta opioid receptor at 10 uM.
Data set [16] concerns the target Neuronal acetylcholine receptor; alpha4/beta2 (Homo sapiens, UniProt P17787+P43681). As to the kind of experiment: Antagonist activity at human high sensitive and low sensitive alpha4beta2 nAChR expressed in SH-EP1 cells assessed as inhibition of carbamylcholine induced 86Rb+ ion efflux preincubated for 10 mins prior to carbamylcholine-induction measured after 5 mins by flip-plate technique relative to control. The class given is functional, cell-based. A digest of the protocol: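 SH-EP1 human epithelial cells stably transfected with separate human α4 and β2 subunit cDNAs express a mixed population of high-sensitivity (2:3 α4:β2) and low-sensitivity (3:2) α4β2-nAChRs. Cells were kept at low passage (1−26 from frozen stocks). Function was read as 86Rb+ ion flux.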

The target of data set [17] is Acetylcholine receptor; alpha1/beta1/delta/gamma (Homo sapiens) (UniProt P02708+P07510+P11230+Q07001). As to the kind of experiment: Agonist activity at human alpha1beta1gammadelta nAChR expressed in TE671/RD cells at 10 uM by 86Rb+ flux assay. The class given is functional, cell-based. A digest of the protocol: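 Human clonal TE671/RD cells endogenously express muscle-type α1*-nAChRs (α1, β1, γ, δ). Cells were kept at low passage (1−26 from frozen stocks). Function was read as 86Rb+ efflux, with agonist and antagonist modes tested up to 10 μM.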

In another data set the target is Cytochrome P450 2C9 (Homo sapiens, UniProt P11712). As to the kind of experiment: Inhibition of CYP2C9 up to 10 uM. In kind it is ADME. A digest of the protocol:
as §2

The species named for data set [18] is Rattus norvegicus. Put plainly: Selectivity ratio of Ki for rat alpha3beta4 to Ki for rat alpha4beta2. The gist of the method: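 Ki values from [3H]epibatidine competition binding at heterologously expressed rat nAChR subtypes, using the PDSP protocol; selectivity taken as the α3β4/α4β2 Ki ratio.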
For data set [19], the species on record is Rattus norvegicus. As to the kind of experiment: Displacement of radioligand from benzodiazepine receptor in rat brain. In kind it is tissue-based. As to conditions: concentration not given here.
The next data set concerns the target Cytochrome P450 2C19 (Homo sapiens, UniProt P33261). Put plainly: Inhibition of CYP2C19 up to 10 uM. The class given is ADME. A digest of the protocol: as §2

The structures appear in SMILES notation. The source made the active and inactive calls. The calls are words filed in the database; no cut-off is given here. A value given as a limit tells only on which side of the number the result lay.

Chain of Histamine H2 receptor (Homo sapiens) (P25021 whole entry): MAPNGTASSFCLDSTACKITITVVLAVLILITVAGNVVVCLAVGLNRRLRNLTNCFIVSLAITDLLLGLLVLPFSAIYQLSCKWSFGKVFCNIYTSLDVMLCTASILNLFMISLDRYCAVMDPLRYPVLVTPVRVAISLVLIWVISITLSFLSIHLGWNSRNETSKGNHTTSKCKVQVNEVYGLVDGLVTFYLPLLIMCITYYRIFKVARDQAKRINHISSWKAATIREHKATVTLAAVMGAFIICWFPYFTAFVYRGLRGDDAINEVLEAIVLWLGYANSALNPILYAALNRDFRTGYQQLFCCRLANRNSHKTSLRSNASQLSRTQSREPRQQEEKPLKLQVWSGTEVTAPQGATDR
T1 sequence (P17787 whole entry, looked up): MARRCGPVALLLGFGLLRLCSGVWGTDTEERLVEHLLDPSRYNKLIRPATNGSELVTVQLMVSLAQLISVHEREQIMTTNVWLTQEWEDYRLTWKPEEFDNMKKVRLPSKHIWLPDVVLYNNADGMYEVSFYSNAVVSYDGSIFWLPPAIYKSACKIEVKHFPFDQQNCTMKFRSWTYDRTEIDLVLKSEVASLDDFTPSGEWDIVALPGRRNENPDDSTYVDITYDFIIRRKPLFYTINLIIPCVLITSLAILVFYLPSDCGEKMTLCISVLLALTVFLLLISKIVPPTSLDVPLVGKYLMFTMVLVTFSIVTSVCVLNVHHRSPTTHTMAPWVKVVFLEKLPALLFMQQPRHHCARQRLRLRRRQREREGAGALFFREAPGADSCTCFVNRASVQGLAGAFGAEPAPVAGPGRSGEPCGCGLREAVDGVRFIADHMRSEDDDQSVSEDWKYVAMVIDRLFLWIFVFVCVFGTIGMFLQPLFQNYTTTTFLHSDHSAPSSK
T1 sequence (P30532 whole entry, looked up): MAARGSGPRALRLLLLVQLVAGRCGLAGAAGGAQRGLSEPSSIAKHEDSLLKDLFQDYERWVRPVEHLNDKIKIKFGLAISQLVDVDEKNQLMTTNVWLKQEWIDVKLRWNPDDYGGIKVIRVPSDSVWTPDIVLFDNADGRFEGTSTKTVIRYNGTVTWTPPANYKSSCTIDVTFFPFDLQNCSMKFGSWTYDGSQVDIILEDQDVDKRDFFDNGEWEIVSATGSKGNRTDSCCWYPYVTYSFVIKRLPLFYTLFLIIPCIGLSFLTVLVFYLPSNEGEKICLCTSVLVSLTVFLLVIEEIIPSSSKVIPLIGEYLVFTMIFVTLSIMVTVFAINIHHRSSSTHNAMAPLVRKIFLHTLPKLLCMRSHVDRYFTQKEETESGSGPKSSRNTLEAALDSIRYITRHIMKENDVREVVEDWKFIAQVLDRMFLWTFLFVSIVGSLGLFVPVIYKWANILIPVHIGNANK
T1 sequence (P30926 whole entry, looked up): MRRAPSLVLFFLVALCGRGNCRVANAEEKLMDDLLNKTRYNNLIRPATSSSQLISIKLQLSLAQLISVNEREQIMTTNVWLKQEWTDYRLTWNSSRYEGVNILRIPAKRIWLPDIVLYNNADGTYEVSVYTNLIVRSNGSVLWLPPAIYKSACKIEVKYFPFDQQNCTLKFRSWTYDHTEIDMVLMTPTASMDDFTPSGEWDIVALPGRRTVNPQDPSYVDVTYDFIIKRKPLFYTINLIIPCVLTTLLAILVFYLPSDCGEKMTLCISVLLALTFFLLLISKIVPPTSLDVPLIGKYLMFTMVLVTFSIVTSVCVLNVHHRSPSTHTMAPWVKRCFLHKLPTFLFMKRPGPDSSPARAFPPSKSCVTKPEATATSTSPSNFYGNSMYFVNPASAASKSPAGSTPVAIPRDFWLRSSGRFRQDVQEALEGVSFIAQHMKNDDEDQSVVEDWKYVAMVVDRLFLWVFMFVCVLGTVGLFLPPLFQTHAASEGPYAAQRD
T1 sequence (P32297 whole entry, looked up): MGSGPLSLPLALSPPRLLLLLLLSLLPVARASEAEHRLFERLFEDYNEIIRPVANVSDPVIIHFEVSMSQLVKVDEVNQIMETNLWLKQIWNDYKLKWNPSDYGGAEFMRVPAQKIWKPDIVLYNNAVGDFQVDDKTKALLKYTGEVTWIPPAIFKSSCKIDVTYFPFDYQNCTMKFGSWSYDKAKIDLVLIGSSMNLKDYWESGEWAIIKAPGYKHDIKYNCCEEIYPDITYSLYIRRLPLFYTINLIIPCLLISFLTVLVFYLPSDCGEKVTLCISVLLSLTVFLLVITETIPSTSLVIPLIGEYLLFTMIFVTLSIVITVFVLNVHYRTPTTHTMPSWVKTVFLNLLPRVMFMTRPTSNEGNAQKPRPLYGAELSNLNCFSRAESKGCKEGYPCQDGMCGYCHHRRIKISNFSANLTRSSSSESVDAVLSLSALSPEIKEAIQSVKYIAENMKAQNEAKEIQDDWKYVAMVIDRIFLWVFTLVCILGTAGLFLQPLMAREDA
Chain of Cytochrome P450 2C9 (P11712 whole entry): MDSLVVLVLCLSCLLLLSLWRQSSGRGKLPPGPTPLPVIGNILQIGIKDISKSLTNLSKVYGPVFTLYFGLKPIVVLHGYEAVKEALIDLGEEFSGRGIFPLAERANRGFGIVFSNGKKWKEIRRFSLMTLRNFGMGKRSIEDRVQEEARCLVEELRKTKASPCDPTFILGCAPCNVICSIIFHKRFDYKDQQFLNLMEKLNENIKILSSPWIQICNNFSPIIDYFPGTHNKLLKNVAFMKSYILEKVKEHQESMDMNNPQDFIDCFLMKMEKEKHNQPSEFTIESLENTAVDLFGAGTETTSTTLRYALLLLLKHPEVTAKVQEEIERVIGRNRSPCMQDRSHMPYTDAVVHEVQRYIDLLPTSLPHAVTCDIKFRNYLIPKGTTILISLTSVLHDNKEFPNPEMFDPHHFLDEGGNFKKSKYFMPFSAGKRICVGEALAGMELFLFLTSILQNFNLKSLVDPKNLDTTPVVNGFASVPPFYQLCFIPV
Chain of D(1B) dopamine receptor (Homo sapiens) (P21918 whole entry): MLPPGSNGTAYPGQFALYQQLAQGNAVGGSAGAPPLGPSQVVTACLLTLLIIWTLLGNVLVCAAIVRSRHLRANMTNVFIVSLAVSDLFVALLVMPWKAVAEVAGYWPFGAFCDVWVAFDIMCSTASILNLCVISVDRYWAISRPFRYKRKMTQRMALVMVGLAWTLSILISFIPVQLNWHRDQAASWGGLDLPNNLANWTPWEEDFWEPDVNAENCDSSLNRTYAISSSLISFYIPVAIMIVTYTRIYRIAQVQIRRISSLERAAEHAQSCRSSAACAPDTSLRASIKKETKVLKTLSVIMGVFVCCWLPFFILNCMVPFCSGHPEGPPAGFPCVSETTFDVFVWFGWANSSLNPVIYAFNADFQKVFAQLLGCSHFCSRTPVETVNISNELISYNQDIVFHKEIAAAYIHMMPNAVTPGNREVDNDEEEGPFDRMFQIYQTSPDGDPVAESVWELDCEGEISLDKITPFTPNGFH
Chain of Delta-type opioid receptor (Homo sapiens) (P41143 whole entry): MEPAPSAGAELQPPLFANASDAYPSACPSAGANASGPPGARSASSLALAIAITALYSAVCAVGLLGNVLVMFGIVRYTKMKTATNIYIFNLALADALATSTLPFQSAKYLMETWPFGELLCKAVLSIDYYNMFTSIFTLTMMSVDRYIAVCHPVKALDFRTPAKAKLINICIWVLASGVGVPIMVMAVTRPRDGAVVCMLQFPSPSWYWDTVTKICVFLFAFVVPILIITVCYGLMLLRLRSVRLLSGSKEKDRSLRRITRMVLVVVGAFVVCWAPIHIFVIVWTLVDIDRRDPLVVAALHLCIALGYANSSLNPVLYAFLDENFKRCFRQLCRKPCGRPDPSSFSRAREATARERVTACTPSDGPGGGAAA
Chain of Cytochrome P450 2C19 (P33261 whole entry): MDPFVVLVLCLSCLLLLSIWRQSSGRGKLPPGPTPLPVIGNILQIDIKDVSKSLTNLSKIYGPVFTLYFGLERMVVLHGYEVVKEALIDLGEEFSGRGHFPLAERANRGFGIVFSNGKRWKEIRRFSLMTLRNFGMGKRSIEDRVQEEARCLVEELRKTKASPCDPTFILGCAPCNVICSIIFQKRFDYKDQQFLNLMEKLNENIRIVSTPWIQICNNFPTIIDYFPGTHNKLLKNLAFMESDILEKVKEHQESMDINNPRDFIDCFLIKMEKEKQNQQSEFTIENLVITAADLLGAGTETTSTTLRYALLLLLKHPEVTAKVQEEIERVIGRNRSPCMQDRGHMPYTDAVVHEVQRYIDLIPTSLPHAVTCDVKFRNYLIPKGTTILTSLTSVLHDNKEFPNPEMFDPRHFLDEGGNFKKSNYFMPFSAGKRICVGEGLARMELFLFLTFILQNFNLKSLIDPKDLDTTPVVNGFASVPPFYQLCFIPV
Chain of 5-hydroxytryptamine receptor 1E (Homo sapiens) (P28566 whole entry): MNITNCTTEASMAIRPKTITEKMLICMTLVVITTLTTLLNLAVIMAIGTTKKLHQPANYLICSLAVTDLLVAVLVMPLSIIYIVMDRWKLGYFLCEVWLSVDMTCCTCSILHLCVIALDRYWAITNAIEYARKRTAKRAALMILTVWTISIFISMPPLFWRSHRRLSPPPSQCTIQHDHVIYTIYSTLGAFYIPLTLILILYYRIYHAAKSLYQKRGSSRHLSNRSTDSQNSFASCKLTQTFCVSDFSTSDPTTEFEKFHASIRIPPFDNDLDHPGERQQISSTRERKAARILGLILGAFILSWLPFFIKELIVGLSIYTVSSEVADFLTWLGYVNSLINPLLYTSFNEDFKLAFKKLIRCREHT
Chain of 5-hydroxytryptamine receptor 6 (Homo sapiens) (P50406 whole entry): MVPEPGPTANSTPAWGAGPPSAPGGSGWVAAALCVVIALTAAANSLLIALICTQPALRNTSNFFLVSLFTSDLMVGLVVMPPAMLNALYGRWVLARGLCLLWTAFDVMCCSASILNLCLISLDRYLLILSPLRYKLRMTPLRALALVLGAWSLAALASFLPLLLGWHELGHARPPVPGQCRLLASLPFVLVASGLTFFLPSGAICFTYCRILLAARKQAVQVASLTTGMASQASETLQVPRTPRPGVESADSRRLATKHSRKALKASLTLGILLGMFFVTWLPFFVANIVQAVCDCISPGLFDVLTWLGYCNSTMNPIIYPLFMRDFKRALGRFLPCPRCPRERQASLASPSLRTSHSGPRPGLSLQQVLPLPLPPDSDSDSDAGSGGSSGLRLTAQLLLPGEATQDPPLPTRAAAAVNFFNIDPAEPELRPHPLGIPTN

A word on the inhibition: it is the change of the read-out against control, counted positive when it falls. As usually defined, the Ki is the equilibrium dissociation constant of an inhibitor or competing ligand from its target. The low end stands for a stronger hold on the target, the high end for a looser hold on the target. Consider `COCC[C@H]1C[C@@H]1c1cncc(OC[C@@H]2CCN2)c1`, for which the result in [1], in [7] and in [17] was inactive. Moreover, the inhibition in [2] was -7.2%; in data set [3], 1.4%; in [4], 13.4%; in data set [5] it was -4.8%; in data set [6], 84.5%; in [9], 19.1%. In addition, the inhibition in data set [10] is -1.8%; in data set [11] it was 48.3%; in [13] it was 26.2%; in data set [14], -1.6%; in data set [15], -4.2%; in the data set filed under Rattus norvegicus [19] it was 26.6%. Besides, the “inhibition (INH)” value (in data set [8]; against Cytochrome P450 2C9; against Cytochrome P450 2C19) was “<= 25%” each time. Moreover, the Ki in [12] is > 10 µM. The Efficacy in [16] turned out to be 71%. The Ratio Ki in the data set filed under Rattus norvegicus [18] was > 100000.

On to `CNC(=O)OCC[C@H]1C[C@@H]1c1cncc(OC[C@@H]2CCN2)c1`, for which the result in [1], in data set [7] and in data set [17] was inactive. For the same compound, the inhibition in [2] was 25%; in data set [3], -6.4%; in [4], -8.2%; in data set [5], 30.5%; in data set [6], 12.3%; in [9], -1.5%. Also, the inhibition was -2.6% in data set [10]; 18.2% in data set [11]; 14.6% in data set [13]; 2.5% in data set [14]; -4.4% in data set [15]; 2% in the data set filed under Rattus norvegicus [19]. The “inhibition (INH)” value (in [8]; on Cytochrome P450 2C9; at Cytochrome P450 2C19) was “<= 25%” throughout. For the same compound, in data set [12], the Ki is > 10 µM. Also, the Efficacy in data set [16] was 85%. Also, the Ratio Ki in the data set filed under Rattus norvegicus [18] was > 100000.

Consider `OCC[C@H]1C[C@@H]1c1cncc(OC[C@@H]2CCN2)c1`, for which the result in data set [1], in data set [7] and in data set [17] was inactive. Besides, the inhibition in [2] was -7.7%; in data set [3] it was -7.1%; in [4], 6.7%; in data set [5] it was 41.4%; in [6] it was 66.2%; in data set [9] it was 25.6%. For the same compound, the inhibition in [10] is 9.3%; in data set [11], 45.8%; in data set [13], 18.4%; in [14], -1.6%; in [15], 0.8%; in the data set listed under Rattus norvegicus [19] it was 29.2%. In addition, the “inhibition (INH)” value (in data set [8]; against Cytochrome P450 2C9; against Cytochrome P450 2C19) was “<= 25%” throughout. In addition, in [12], the inhibition constant (Ki) was 6.52 µM. Moreover, the Efficacy in [16] came out at 63%. Also, in the data set filed under Rattus norvegicus [18], the Ratio Ki came to 65200.

For the origin of these results see ChEMBL document CHEMBL2021777 (J Med Chem, 2012).
